# An excerpt weighted towards active compounds, which were near 4% of everything screened.
# E-sel inducer – induces E-selectin expression in human endothelial cells; 260,000 tested, 0.37% active; HUVEC E-selectin immunofluorescence imaging; normalized: neutral wells 0, TNF-alpha wells 100; AID 686992; activation, % at 7.58 µM;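 active means mean E-selectin-positive cell signal at least 10% of the positive control, reached in at least 60% of replicates, without over 20% cell loss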
#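 Test system: HUVEC; input: 3,000 HUVEC/well; measured by: immunofluorescence imaging; read-out: % PE-positive cells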
# rRNA inh HTS – inhibits bacterial ribosomal RNA function over humanized ribosomes; E. coli WT GFP vs humanized-ribosome RFP mutants, fluorescence, 24 h; stronger effect = lower value; DMSO median 0, no signal -100; GFP signal change (wild-type ribosome), % (test concentration not listed); 350,000 tested, 1.6% active; AID 720706;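 active means significant combined selectivity score with lowered wild-type GFP, culture density cut under 30%, mutant RFP and density less affected; inactive means any of these conditions unmet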
# FN deposit inh – fibronectin deposition inhibition; AH1F fibroblasts, Alexa488-fibronectin deposition fluorescence, overnight; inhibition, % at 12.6 µM; 350,000 tested, 0.086% active; AID 743247;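 active means mean inhibition across replicates of 30% or more, regardless of how many single replicates reach that level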
#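 test system = AH1F fibroblasts assembling fluorescent fibronectin matrix | quantity = 10000 AH1F cells per well | buffer or medium = DMEM plus 2% serum, read in PBS | doses = single dose, pinned | incubation = 1 h cell attachment, overnight exposure to compound and label | detection = fluorescence at 485 nm excitation, 525 nm emission | read-out basis = inhibition from reduced deposited-fibronectin fluorescence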
# FGF22 binding-1 – binders of recombinant human FGF22 by thermal shift. activity (Tm shift, normalised), % at 9.99 µM. SYPRO orange fluorescence; percent of sucrose octasulfate shift, DMSO zero. 340,000 tested, 1.5% active. Q9HCT0;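 active means mean Tm shift, scaled 0 neutral to 100 positive control, at about 1.3% or above, every replicate too, limit read from the data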
# Target sequence (Q9HCT0 whole entry, looked up): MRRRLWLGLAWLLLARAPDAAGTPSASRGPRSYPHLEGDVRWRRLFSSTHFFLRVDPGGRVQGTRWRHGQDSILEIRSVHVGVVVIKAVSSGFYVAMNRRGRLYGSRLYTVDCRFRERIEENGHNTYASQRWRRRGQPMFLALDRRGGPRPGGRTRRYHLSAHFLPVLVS
# SIRT5 block – blocks human SIRT5 desuccinylation of peptide; Purified SirT5, succinyl-peptide AMC, trypsin-coupled fluorescence; inhibition, % at 15 µM; 330,000 tested, 1.1% active; in the data active means inhibition above about 15%
# Target sequence (Q9NXA8 whole entry, looked up): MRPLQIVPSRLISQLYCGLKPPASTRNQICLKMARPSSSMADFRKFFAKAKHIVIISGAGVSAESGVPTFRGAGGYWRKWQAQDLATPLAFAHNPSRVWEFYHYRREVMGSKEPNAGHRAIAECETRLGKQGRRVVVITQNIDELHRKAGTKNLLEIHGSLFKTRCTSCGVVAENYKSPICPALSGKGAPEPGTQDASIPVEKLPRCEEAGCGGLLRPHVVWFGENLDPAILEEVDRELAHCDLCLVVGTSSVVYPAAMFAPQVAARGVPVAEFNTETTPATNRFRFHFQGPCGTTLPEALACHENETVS
# Statin myotox sup – protects C2C12 myotubes from simvastatin toxicity; ATP luminescence, 48 h; scaled: DMSO 0, geranylgeraniol control 100; rescue of ATP level, % at 7.49 µM; 330,000 tested, 0.78% active; AID 602340;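 active means mean ATP rescue above about 67%, or every replicate alone reaching that limit, limit read from the data, passing the limit was not always enough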;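 further: myotubes were challenged with 10 µM simvastatin during compound exposure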
# FGF22 binding-2 – binders of human FGF22 by thermal shift; recombinant FGF22 thermal shift, SYPRO orange fluorescence; thermal shift activity, °C (ΔTm) at 38 µM; shares compounds with FGF22 binding-1; 1,000 tested, 2% active;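 active means fitted rise in melting shift crosses a set limit at or below the top valid dose tested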
# FGF22 TSA – FGF22 (human) binding by thermal shift; shares compounds with FGF22 binding-1; Thermal shift assay, SYPRO orange, melting temperature shift; Tm shift (activity), % at 38 µM; 50 tested, under 10 active;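 active means compounds whose fitted dose curve of melting temperature shift rises past a set threshold within the tested doses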
# TSA no protein – compound-only SYPRO artifact for FGF22 binders. compound-only SYPRO orange thermal shift counter-screen, no protein. shares compounds with FGF22 binding-1. AC50, µM (titrated, usually from 38 µM). AID 743019. 1,000 tested, 2% active;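 active means rising signal whose fitted curve reaches the 0.54 level within the top valid dose, showing a melting point, actives reach about 13 µM in these data; inactive means the rest, including activity in the opposite direction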; further: value is where the raw curve crosses a fixed level and not half-maximal
# Numbers stand for hits; – = inactive; · = no result given.
SMILES,E-sel inducer,rRNA inh HTS,FN deposit inh,FGF22 binding-1,SIRT5 block,Statin myotox sup,FGF22 binding-2,TSA no protein,others
COCCNC(=O)c1cccc2c(-c3cnn(C)c3)coc12,–,–,–,2.4,–,–,–,–,
CO[C@H](CN(C)S(=O)(=O)c1cccc(Cl)c1)[C@H](C)CN([C@H](C)CO)S(=O)(=O)c1cccc(Cl)c1,–,–,–,2.0,–,–,–,–,
Cc1noc(C)c1NC(=O)Nc1ccc2c(c1)C(=O)N(C)[C@H]1CC[C@H](CC(=O)N[C@H]3CCN(Cc4ccccc4)C3)O[C@H]1CO2,–,–,–,–,–,–,·,·,
CC(C)(C)NC(=O)CN(C(=O)CNS(=O)(=O)c1ccc(Cl)cc1)c1ccc2c(c1)OCCO2,·,–,–,40,–,–,–,–,
C[C@H]1CN([C@@H](C)CO)S(=O)(=O)c2ccc(C3=CCCCC3)cc2O[C@@H]1CN(C)Cc1cncnc1,–,–,·,–,–,–,·,·,
CN(C)c1ccc(P(=O)(OCc2ccccc2)C(O)c2ccc(Cl)cc2)cc1 (stereo not given),–,–,–,–,–,–,·,·,
COc1ccccc1CNC(=O)C[C@@H]1C[C@H]2c3cc(NC(=O)C4CCC4)ccc3O[C@H]2[C@H](CO)O1,–,–,–,–,–,–,·,·,
CCOc1ccccc1CN1CCNC(=O)C1CC(=O)NCCc1ccccn1 (stereo not given),–,–,–,–,–,–,·,·,
Cc1noc(C)c1NC(=O)N(C)C[C@@H]1Oc2ccc(NS(=O)(=O)c3c(C)noc3C)cc2CC(=O)N([C@H](C)CO)C[C@H]1C,–,–,–,–,–,–,·,·,
CCCN1C[C@H](C)[C@H](OC)CN(C)C(=O)c2cc(NC(=O)c3cnccn3)ccc2OC[C@@H]1C,–,–,–,1.4,–,–,–,–,
CN1CCC(C)(C(=O)Nc2cccc3c2CCCC3)C1 (stereo not given),–,–,–,18.6,–,–,–,–,
Cc1ccc(S(=O)(=O)c2nnn(-c3cccc(F)c3)c2N)cc1,–,–,–,1.5,–,–,–,–,
COc1cccc(NC(=O)N(C)C[C@@H]2Oc3cc(-c4ccccc4F)ccc3S(=O)(=O)N([C@@H](C)CO)C[C@H]2C)c1,–,–,–,1.7,–,–,–,–,
O=C(N/N=C/c1ccncc1)c1cccc(NC(=O)c2ccc(Cl)cc2)c1,–,–,–,2.4,–,·,–,–,
COc1ccc(NC(=O)N(C)C[C@@H]2Oc3ccc(NS(C)(=O)=O)cc3CC(=O)N([C@@H](C)CO)C[C@H]2C)cc1,–,–,–,15.8,–,–,–,–,
COCC(=O)Nc1ccc2c(c1)[C@@H]1C[C@@H](CC(=O)NCCN3CCCCC3)O[C@@H](CO)[C@@H]1O2,–,–,–,–,–,–,·,·,
Cc1ccc(S(=O)(=O)N(C)C[C@@H]2OCCCC[C@H](C)Oc3ccc(NC(=O)CCC(F)(F)F)cc3C(=O)N([C@H](C)CO)C[C@@H]2C)cc1,·,–,–,·,–,·,·,·,
Cc1ccc2c(c1)C1CN(C)CCC1N2S(=O)(=O)c1ccc(C(C)C)cc1 (stereo not given),–,·,–,14,–,–,–,–,
COc1cccc(NC(=O)N2CC(=O)N3[C@H](C2)[C@H](c2ccc(C4=CCCC4)cc2)[C@@H]3CO)c1,–,–,–,·,–,·,·,·,
NC(=NCCc1ccc(Cl)cc1)NS(=O)(=O)c1ccc(F)cc1,·,·,–,·,·,·,·,·,
Cc1ccc(NC(=O)c2ccc(Cl)c(S(=O)(=O)NCC3CCCO3)c2)c(O)c1 (stereo not given),–,–,–,30,–,–,–,–,
CCOC(=O)C(NC(=O)c1ccccc1)=C(C)C,·,–,·,–,–,–,·,·,
CC(C)NC(=O)N(C)C[C@H]1OCCCC[C@H](C)Oc2ccc(N(C)C)cc2C(=O)N([C@H](C)CO)C[C@H]1C,·,·,·,208.7,–,·,–,–,
CCCN(C)C[C@@H]1OCCCC[C@@H](C)Oc2ccc(NC(=O)NC(C)C)cc2C(=O)N([C@@H](C)CO)C[C@@H]1C,·,–,–,1.4,–,·,–,–,
CNC(=O)/C=C/c1cccc(C(F)(F)F)c1,·,–,–,·,–,·,·,·,
SMILES,E-sel inducer,rRNA inh HTS,FN deposit inh,FGF22 binding-1,SIRT5 block,Statin myotox sup,FGF22 binding-2,TSA no protein,others
CCOC(=O)N1CCN(C(=O)CCCCCn2c(=S)[nH]c3ccsc3c2=O)CC1,–,–,–,1.4,–,·,–,–,
CCC(=O)N(NC1=NS(=O)(=O)c2ccccc21)S(=O)(=O)c1ccc(C)cc1,–,–,–,1.7,–,·,–,–,
O=C(O)c1cccc(-n2cc(-c3cccc(C(F)(F)F)c3)cn2)c1,–,–,–,1.6,–,·,–,–,
COC(=O)c1cc(S(=O)(=O)NCc2ccccc2)c[nH]1,–,–,–,–,–,–,·,·,
COc1ccccc1NC(=O)N[C@H]1CC[C@H](CCn2cc(-c3ccccc3OC)nn2)O[C@H]1CO,–,·,–,1.7,–,–,–,–,
CC1(C(=O)O)CCN1C(=O)c1ccccc1F (stereo not given),·,–,·,21.8,·,–,–,–,
CC(C)NC(=O)Nc1ccc2c(c1)C(=O)N([C@@H](C)CO)C[C@@H](C)[C@@H](CN(C)C(=O)Nc1ccccc1)OCCCC[C@@H](C)O2,·,–,–,28.0,–,·,–,–,
CC(=O)N(C)C[C@H]1Oc2cc(C#CC3CC3)ccc2S(=O)(=O)N([C@@H](C)CO)C[C@H]1C,–,–,–,·,·,–,·,·,
COc1ccc(NS(=O)(=O)c2cccc(C(=O)NN=Cc3ccc(OC)c(O)c3)c2)cc1,·,–,·,34,·,–,–,–,
CCOC(=O)c1[nH]c(C)c(C(=O)N2CCN(c3ccccc3)CC2)c1C,·,·,–,·,·,–,·,·,
O=C(CNC(=O)c1ccc(S(=O)(=O)N2CCCC2)cc1)N/N=C/c1ccc(F)cc1,·,–,–,1.4,–,·,–,–,
CNC[C@H]1OCCCC[C@@H](C)Oc2ccc(NC(=O)Nc3ccc(C(F)(F)F)cc3)cc2C(=O)N([C@H](C)CO)C[C@@H]1C,–,–,·,7.0,–,–,–,–,
COc1nc(-c2ccc(Cl)cc2)nnc1C,–,–,–,1.4,–,·,–,–,
